The results in this text go back to ChEMBL document CHEMBL1158477, “Synthesis, in vivo evaluation, and molecular modeling studies of new pyrazolo[5,1-c][1,2,4]benzotriazine 5-oxide derivatives. Identification of a bifunctional hydrogen bond area related to the inverse agonism” (J Med Chem, 2009).

pKi: −log10 of the molar value. Activity calls are given as the source filed them. The calls are words filed in the database; no cut-off is given here. Some results are limits rather than exact numbers.

The subject of assay [1] is Mus musculus. The assay can be described thus: Anxiolytic activity in CD1 albino mouse at 10 mg/kg, po after 30 mins by light/dark box test. It is filed as functional, organism-based. Further details: dose 10 mg/kg. An outline of the steps: (§1)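 Male CD-1 mice (22-24 g) given test substance po in 1% CMC (10 mL/kg), tested 30 min later in a light/dark box. Transfers between compartments and time spent in the illuminated side were measured. Values are mean ± SEM of 15-20 mice; compared with controls.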

The test system of assay [2] is Mus musculus. The assay can be described thus: Anxiolytic activity in CD1 albino mouse at 30 mg/kg, po after 30 mins by light/dark box test. Further details: dose 30 mg/kg. It is filed as functional, organism-based. The gist of the method:
as §1

The species entered for another assay is Bos taurus. The assay can be described thus: Displacement of [3H]flumazenil from GABAA/Benzodiazepine receptor in bovine brain at 10 uM. The gist of the method: (§2)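 Bovine brain membranes; displacement of specific [3H]flumazenil (Ro15-1788) binding. Percent inhibition measured at 10 μM; Ki determined only when inhibition at that concentration exceeded 80%. Ki given as mean ± SEM of five determinations.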
Background: In a radioligand displacement assay an active substance lowers the binding of a labelled ligand.

Assay [3] concerns Mus musculus. The assay can be described thus: Effect on learning and memory process in CD1 albino mouse assessed as decrease in retention latency at 10 mg/kg, po after 24 hrs by passive avoidance test. It is filed as functional, organism-based. Further details: dose 10 mg/kg. The gist of the method: (§3)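 Step-through passive avoidance in a two-compartment box (lit and dark compartments joined by a guillotine door). Male CD-1 mice dosed po (1% CMC) 30 min before training; retention tested 24 h later. Training and retention latencies recorded; mean ± SEM of 15-20 mice versus controls.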

Assay [4] concerns Mus musculus. The assay can be described thus: Effect on ethanol-induced sleeping time in CD1 albino mouse assessed as increase in duration of loss of righting reflex at 30 mg/kg, po preincubated 30 mins before ethanol challenge. It is filed as functional, organism-based. Further details: dose 30 mg/kg.
Assay [5] deals with Mus musculus. Kind of assay: Anxiolytic activity in CD1 albino mouse at 30 mg/kg, po after 30 mins by light/dark box test in presence of flumazenil. It is filed as functional, organism-based. Further details: dose 30 mg/kg. The gist of the method:
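Light/dark box in male CD-1 mice. Test substance given po in 1% CMC 30 min before the test, with flumazenil 100 mg/kg ip (saline) co-treatment. Transfers between compartments and time in the lit side recorded. Mean ± SEM of 15-20 mice.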

The test system of assay [6] is Mus musculus. Kind of assay: Effect on ethanol-induced sleeping time in CD1 albino mouse assessed as increase in duration of loss of righting reflex at 10 mg/kg, po preincubated 30 mins before ethanol challenge. Further details: dose 10 mg/kg. It is filed as functional, organism-based.
Assay [7] has as its system Mus musculus. Kind of assay: Effect on motor coordination in CD1 albino mouse assessed as number of falls form rotarod at 10 mg/kg, po […] measured for 30 seconds after 30 mins of dosing by rotarod test. It counts as functional. The gist of the method:
(§4)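 Rota-rod in male CD-1 mice with a pretest. Test substance given po in 1% CMC; falls from the rotating rod counted over 30 s, assessed 30 min after treatment.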

Assay [8] concerns Mus musculus. Kind of assay: Anticonvulsant activity against pentylenetetrazole-induced shock in CD1 albino mouse assessed as shock latency at 10 mg/kg, po preincubated for 30 mins before pentylenetetrazole challenge measured for 30 mins (RVb=253.1 +/- 13 seconds). It is filed as functional.
Assay [9] concerns Mus musculus. The assay can be described thus: Effect on ethanol-induced sleeping time in CD1 albino mouse assessed as increase in duration of loss of righting reflex at 3 mg/kg, po preincubated 30 mins before ethanol challenge. It is filed as functional, organism-based. Further details: dose 3 mg/kg.
In assay [10] the test system is Mus musculus. The assay can be described thus: Anticonvulsant activity against pentylenetetrazole-induced convulsions in CD1 albino mouse assessed as convulsion latency at 3 mg/kg, po preincubated for 30 mins before pentylenetetrazole challenge measured for 30 mins (RVb=599 +/- 37.6 seconds). It counts as functional.
Assay [11] concerns Mus musculus. The assay can be described thus: Anticonvulsant activity against pentylenetetrazole-induced convulsions in CD1 albino mouse assessed as convulsion latency at 10 mg/kg, po preincubated for 30 mins before pentylenetetrazole challenge measured for 30 mins (RVb=599 +/- 37.6 seconds). It counts as functional.
Assay [12] deals with Mus musculus. The assay can be described thus: Effect on explorative capacity in CD1 albino mouse assessed as curiosity-related number of head plugging activity on hole at 3 mg/kg, po after 30 mins by hole-board test. It counts as functional. An outline of the steps: (§5)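 Hole-board test in male CD-1 mice: animals placed singly on the board and allowed to explore panel and holes. Test run 30 min after po dosing in 1% CMC (10 mL/kg). Hole entries (curiosity) and plane movements (spontaneous motility) counted; 10 mice per group, compared with CMC controls.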

The subject of assay [13] is Mus musculus. The assay can be described thus: Effect on spontaneous motility in CD1 albino mouse assessed as number of movement on plane board at 3 mg/kg, po after 30 mins by hole-board test. It counts as functional. The gist of the method:
as §5

Assay [14] has as its system Mus musculus. Kind of assay: Anticonvulsant activity against pentylenetetrazole-induced shock in CD1 albino mouse assessed as shock latency at 3 mg/kg, po preincubated for 30 mins before pentylenetetrazole challenge measured for 30 mins (RVb=253.1 +/- 13 seconds). It counts as functional.
Assay [15] deals with Mus musculus. Kind of assay: Effect on spontaneous motility in CD1 albino mouse assessed as number of movement on plane board at 10 mg/kg, po after 30 mins by hole-board test. It is filed as functional. An outline of the steps: as §5
Assay [16] deals with Mus musculus. The assay can be described thus: Anxiolytic activity in CD1 albino mouse at 3 mg/kg, po after 30 mins by light/dark box test. It counts as functional, organism-based. Further details: dose 3 mg/kg. An outline of the steps:
as §1

Assay [17] concerns Mus musculus. The assay can be described thus: Effect on learning and memory process in CD1 albino mouse assessed as improvement in retention latency at 3 mg/kg, po after 24 hrs by passive avoidance test. It is filed as functional, organism-based. Further details: dose 3 mg/kg. An outline of the steps:
as §3

Assay [18] relates to Mus musculus. The assay can be described thus: Effect on learning and memory process in CD1 albino mouse assessed as improvement in retention latency at 10 mg/kg, po after 24 hrs by passive avoidance test. It is filed as functional, organism-based. Further details: dose 10 mg/kg. The gist of the method: as §3
Assay [19] is described as follows: Displacement of [3H]flumazenil from GABAA/Benzodiazepine receptor in bovine brain. Further details: species or system Bos taurus. An outline of the steps: as §2
The test system of assay [20] is Mus musculus. Kind of assay: Effect on motor coordination in CD1 albino mouse assessed as number of falls form rotarod at 3 mg/kg, po administered 60 mins before test measured for 30 seconds after 30 mins of drug infusion by rotarod test. It counts as functional. An outline of the steps:
as §4
A general note: The rotarod test checks motor coordination on a turning rod.

In assay [21] the test system is Mus musculus. Kind of assay: Effect on explorative capacity in CD1 albino mouse assessed as curiosity-related number of head plugging activity on hole at 10 mg/kg, po after 30 mins by hole-board test. It is filed as functional. The gist of the method:
as §5

The subject of assay [22] is Mus musculus. The assay can be described thus: Effect on learning and memory process in CD1 albino mouse assessed as decrease in retention latency at 30 mg/kg, po after 24 hrs by passive avoidance test. It is filed as functional, organism-based. Further details: dose 30 mg/kg. The gist of the method:
as §3

As for `CC(Oc1ccc2c(c1)n1ncc(I)c1n[n+]2[O-])c1ccccc1` (single isomer, unassigned; (-)), the outcome in the assay with Mus musculus [1], with Mus musculus [2] and with Mus musculus [3] was Active. The compound also returned an Activity in the assay filed under Bos taurus above 80%. Besides, the outcome with Mus musculus [4], in the assay with Mus musculus [5] and in the assay on Mus musculus [6] was inactive.

With `[O-][n+]1nc2c(I)cnn2c2cc(OCc3ccncc3)ccc21`, the Activity was 2.3 in the assay on Mus musculus [7]; 299 s in the assay with Mus musculus [8]; 565.8 s in the assay on Mus musculus [10]; 610.9 s in the assay with Mus musculus [11]; above 80% in the assay listed under Bos taurus; 35.5 in the assay on Mus musculus [12]. Besides, the Activity in the assay with Mus musculus [13] stood at 93.9; with Mus musculus [14], 183 s; with Mus musculus [15], 85.1; in the assay with Mus musculus [20], 1.4; in the assay on Mus musculus [21], 36.9. In addition, the outcome in the assay with Mus musculus [1], in the assay with Mus musculus [9], in the assay on Mus musculus [16] and in the assay with Mus musculus [6] was inactive. For the same compound, the result in the assay with Mus musculus [17] and with Mus musculus [18] was Active. In [19], this compound had a pKi of 8.89.

Regarding `CC(Oc1ccc2c(c1)n1ncc(I)c1n[n+]2[O-])c1ccccc1` (stereo in doubt; (+)-16), the result in the assay on Mus musculus [1], in the assay with Mus musculus [2], with Mus musculus [3], with Mus musculus [22], in the assay with Mus musculus [4] and in the assay with Mus musculus [6] was Active. In the assay filed under Bos taurus, this compound gave an Activity above 80%. Moreover, the result with Mus musculus [5] was inactive.

As a reminder, the pKi is the Ki on a negative log10 scale, so that one unit is a factor of ten. A high value points to a small Ki.
